According to PubChem BioAssay AID489030 (Sanford-Burnham Center for Chemical Genomics, 2010):
“And” between values parts separate entries of the source, which are not always exact repeats. Identical values can stand only once. Out of some 330,000 compounds screened, about 2,400 (0.73%) were called active. How the source made its calls: active means inhibition of at least 40% at 20 µM; inactive means the rest. Many of the other results were omitted from the sample, so actives are more common in it than they were.

Target: Apoptotic protease-activating factor 1 (Homo sapiens) (UniProt O14727)
Test: inhibitors of human Apaf-1 apoptosome, primary screen, biochemical, DEVD-Rh110 fluorescence, uHTS (AID 489030);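 further: plate controls were DMSO wells for no effect and DEVD-CHO caspase inhibitor wells for full effect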
Conditions: reconstituted apoptosome caspase-3 activity, at 20 µM, active compounds read high
In short: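 Material: reconstituted apoptosome with Apaf-1, cytochrome c, caspase-9, procaspase-3, dATP. Technique: Rh110 fluorescence intensity. Buffer or medium: pH 7.5 Hepes buffer with CHAPS, BSA, DTT. Times: 30 min plus 50 min, RT.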

Chain of Apoptotic protease-activating factor 1 (Homo sapiens) (O14727 whole entry, looked up): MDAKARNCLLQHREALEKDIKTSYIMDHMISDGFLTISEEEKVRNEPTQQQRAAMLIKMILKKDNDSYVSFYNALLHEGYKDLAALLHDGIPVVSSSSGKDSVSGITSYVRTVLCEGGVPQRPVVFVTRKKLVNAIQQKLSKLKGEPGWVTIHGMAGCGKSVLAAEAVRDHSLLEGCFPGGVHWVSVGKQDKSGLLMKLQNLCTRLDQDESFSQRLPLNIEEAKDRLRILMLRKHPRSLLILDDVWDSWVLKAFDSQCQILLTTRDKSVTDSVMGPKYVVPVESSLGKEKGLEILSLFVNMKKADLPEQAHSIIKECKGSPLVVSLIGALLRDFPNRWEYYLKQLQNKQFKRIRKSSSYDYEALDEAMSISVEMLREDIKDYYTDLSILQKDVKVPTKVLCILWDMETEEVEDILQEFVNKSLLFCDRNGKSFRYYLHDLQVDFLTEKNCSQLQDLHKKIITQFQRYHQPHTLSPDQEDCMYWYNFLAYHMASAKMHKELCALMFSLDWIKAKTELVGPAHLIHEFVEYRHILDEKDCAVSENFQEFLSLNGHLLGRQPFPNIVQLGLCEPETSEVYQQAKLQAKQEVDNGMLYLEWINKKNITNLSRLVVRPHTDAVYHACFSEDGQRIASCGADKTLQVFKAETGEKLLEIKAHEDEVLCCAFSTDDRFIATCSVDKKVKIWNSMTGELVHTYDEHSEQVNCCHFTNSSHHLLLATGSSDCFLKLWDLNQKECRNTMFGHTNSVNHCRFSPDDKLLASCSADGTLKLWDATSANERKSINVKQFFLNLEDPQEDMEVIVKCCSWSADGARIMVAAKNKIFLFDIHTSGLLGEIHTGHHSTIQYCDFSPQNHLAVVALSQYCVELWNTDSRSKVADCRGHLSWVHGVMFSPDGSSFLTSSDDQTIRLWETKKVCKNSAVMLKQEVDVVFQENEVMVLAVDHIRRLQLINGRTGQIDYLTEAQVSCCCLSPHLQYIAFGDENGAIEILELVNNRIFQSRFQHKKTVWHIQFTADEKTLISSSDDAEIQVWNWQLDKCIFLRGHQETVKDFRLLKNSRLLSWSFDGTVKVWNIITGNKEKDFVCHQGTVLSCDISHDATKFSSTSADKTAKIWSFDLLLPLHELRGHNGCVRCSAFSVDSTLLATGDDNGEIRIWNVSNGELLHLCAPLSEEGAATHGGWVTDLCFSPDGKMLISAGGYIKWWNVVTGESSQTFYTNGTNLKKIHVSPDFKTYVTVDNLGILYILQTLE

inhibition, active:
CCOC(=O)c1ccc(Nc2cc3ccccc3c(=O)[nH]2)cc1 92.5%, CCCCNC(=O)C(C)N(CCN(C)C)C(=O)CCCCCN1C(=O)NC(c2ccc(Cl)cc2)C(C(=O)OCc2ccccc2)=C1C (stereo not given) 67.1%, C=CCn1c(N)c(C(=O)OCC(C)C)c2nc3ccccc3nc21 54.1%, CCN(CC(=O)NCc1cccs1)C(=O)c1cccc(S(=O)(=O)Nc2ccccc2OC)c1 60.2%, Cc1ccc(N=C2NC(=O)/C(=C/C=C/c3ccco3)S2)cc1C 61.8%, CC(=O)N=c1ncn(CC(COC(C)=O)OC(C)=O)c2nc[nH]c12 (stereo not given) 74.2%, c1ccc(CSc2nnc(-c3ccco3)c(-c3ccco3)n2)cc1 49.6%, Cc1[nH][nH]c(=O)c1C(c1ccc(-c2ccc(Cl)cc2)o1)c1c(C)[nH][nH]c1=O 85.8%, Cc1ccsc1/C=N/NC(=O)Cc1cc(=O)[nH][nH]1 58.3%, CCOc1[nH]n(-c2ccc(Cl)cc2)c(=O)c1C=Nc1ccc(O)cc1 66.9%

inhibition, inactive:
CCOC(=O)Cc1cc(=O)[nH]c(/N=C(\N)Nc2ccc(OC)cc2)n1 -3.54%, O=C(Nc1ccccc1C(=O)O)c1cc(S(=O)(=O)N2CCCCC2)cs1 -2.29%, O=C(CCNS(=O)(=O)c1ccccc1)NCCCc1ccccc1 4.81%, Cc1ccc(S(=O)(=O)N2CCN(C(=O)Cn3c(=O)cnc4ccccc43)CC2)c(C)c1 -0.646%, CC(C)N(C(=O)[C@H]1C[C@H](CC(=O)NC(C)(C)C)C(=O)N2CCc3c([nH]c4ccc(Cl)cc34)[C@]12C)C(C)C 29.3%, CC1=C(C(=O)OC(C)(C)C)C(c2ccc(Br)cc2)NC(=O)N1CCCC(=O)O (stereo not given) -6.71%, C=CCn1c(P(C)(=O)O)nc2ccccc21 5.81% and -0.524%, O=c1c2ccccc2[nH]c(=S)n1CCN1CCC(=C(c2ccc(F)cc2)c2ccc(F)cc2)CC1 15.1%, CC1(C)CC(=O)C=C(c2ccc3ncccc3c2)C1 -1.2%, CCC/C=C(\CCC)C(NC(=O)Cc1ccccc1)c1ccc(C(=O)OC)cc1 (stereo not given) 7.48%, CCc1ccc(/C=N/NC(=O)c2nnn(-c3nonc3N)c2CN2CCc3ccccc32)cc1 8.04%, CCN(CC)CCn1c(N)c(S(=O)(=O)c2ccccc2)c2nc3ccccc3nc21 12%, COC(=O)C[n+]1cccc2ccccc21 -1.6%, COCCNC(=O)c1ccc(Cn2c(SCC(=O)NCC3CCCO3)nc3ccc(Br)cc3c2=O)cc1 (stereo not given) -13.8%, OCCN1CCOCCOCCN(CCO)CCN(CCO)CC1 -5.95%, COc1ccc(OC)c(NC(=S)N2CCc3ccccc3C2)c1 -1.06%, CCCNC(=O)c1ccc(N2CCC3(CC2)CC(c2cccc(Br)c2)=NO3)c(NC(=O)c2ccco2)c1 14.2%, COc1ccccc1C(=O)N1C(CC(=O)Nc2ccccc2C)C(=O)NC2CCCCC21 (stereo not given) -7.88%, O=C(NCCCn1ccnc1)c1cc2c(s1)CCCC2 11.9%, O=C(CO/N=C/c1ccccc1OC(F)F)NC1CCCC1 0.277%, C/C(=N\NC(=O)c1ccccc1F)c1ccccn1 -4.33%, O=C(C1CCN(c2nnc(-n3cccc3)s2)CC1)N1CCc2ccccc2C1 6.9%, Cc1cc(NC(=O)C(C)SCC(=O)Nc2ccccc2N2CCCCC2)no1 (stereo not given) 18.8%, O=S1(=O)CCC(NC(=S)SCc2ccccc2Br)C1 (stereo not given) 8.21%, CCSc1sc(CC)cc1C=O -7.54%, COCCNC(=O)c1ccccc1-c1nc(-c2ccccc2Cl)no1 6.12%, c1ccc(-c2cc(N3CCCCC3)c3ccccc3n2)cc1 -0.639%, C[C@@H](C(=O)N1CCNCC1)n1cc(CCC(=O)O)nn1 5.94%, COc1ccc(N2CCN(c3ccc([N+](=O)[O-])nc3)CC2)cc1 -5.77%, COc1ccc(CCNC(=O)CN(c2ccccc2)S(C)(=O)=O)cc1 4.78%, O=C(NCc1ccccc1Cl)C1CCN(c2ncnc3c2nc2n3CCCCC2)CC1 -6.54%, CCOc1ccc(N2CC(C(=O)N/N=C/c3sccc3C)CC2=O)cc1 (stereo not given) -13.2%, CCOC(=O)C1Sc2[nH]c(=O)sc2C(c2ccc(Cl)cc2)C1C(=O)OCC (stereo not given) 2.05%, Cc1ccc(C)c2c1cc(C)c1nnc(SCC(=O)Nc3cccc(C(=O)O)c3)n12 -9.82%, COc1cccc2sc3cc(NCC[C@@H]4CCCN4C)ccc3c(=O)c12 39.7%, CCc1nnc(SCc2cccc(F)c2)nc1CC 14.3%, COc1ccccc1CN1CCNC(=O)C1CC(=O)N(C)CC1CCOCC1 (stereo not given) 4.54%, c1ccc(C2CNCc3c2ccc2ccccc32)cc1 (stereo not given) 13.6%, COc1cccc(-n2c(N)cc(=O)nc2SCC(=O)Nc2cc(C)on2)c1 0.469%, O=S(=O)(c1cccc(C(F)(F)F)c1)N1CCN(c2cnccn2)CC1 -23.4%, CCN(C(=O)C1CCCN(c2nc(-c3ccc(OC)cc3)no2)C1)c1ccc(OC)cc1 (stereo not given) 12.2%, O=C(COC(=O)c1ccc(O)cc1O)NNC(=O)c1cccs1 -6.93%, Cc1nn(Cc2ccccc2)c2c1C(c1ccccc1)C(C#N)=C(N)O2 (stereo not given) 7.58%, O=c1cc(CN2CCN(S(=O)(=O)/C=C/c3ccccc3)CC2)c2ccc(O)cc2o1 21.6%, CC(C)N(Cc1ccccc1)C(=O)COC(=O)c1ccccc1SCC(=O)N1CCCC1 1.56%, Cc1cccc(OCC(=O)NC2CC(C)(C)NC(C)(C)C2)c1 0.115%, COCCC(=O)Nc1ccc2c(c1)CN(C(=O)CCOC)CC2 -12.8%, CCCOC(=O)c1c(NC(=O)c2cnn3c2NC(c2ccccc2)CC3C(F)(F)F)sc2c1CCCC2 (stereo not given) -7.9%, CN(CC(=O)NC1CCCC1)S(=O)(=O)c1cnc[nH]1 -3.15%, COC(=O)[C@@H](Cc1ccccc1)NC(=O)NCCc1ccccc1 -5.88%
